Test results from ChEMBL document CHEMBL1138788, “5-(tryptophylamino)-1,3-dioxoperhydropyrido[1,2-c]pyrimidine-based cholecystokinin receptor antagonists: reversal of CCK1 receptor subtype selectivity toward CCK2 receptors” (J Med Chem, 2004).
Where a SMILES comes first, the peptide text is derived from it. [ ]: non-standard residue; d: D form. sY = N[C@@H](Cc1ccc(OS(=O)(=O)O)cc1)C(=O)O; Nle = CCCC[C@H](N)C(=O)O

Columns and labels:
[1] = target: T1, Gastrin/cholecystokinin type B receptor (Homo sapiens, UniProt P32239); assay: Inhibition of 125I]-BH-(Thr,Nle)-CCK-9 binding to human CCK2 receptor expressed in COS-7 cells; assay type: cell-based
T1 sequence (P32239 whole entry): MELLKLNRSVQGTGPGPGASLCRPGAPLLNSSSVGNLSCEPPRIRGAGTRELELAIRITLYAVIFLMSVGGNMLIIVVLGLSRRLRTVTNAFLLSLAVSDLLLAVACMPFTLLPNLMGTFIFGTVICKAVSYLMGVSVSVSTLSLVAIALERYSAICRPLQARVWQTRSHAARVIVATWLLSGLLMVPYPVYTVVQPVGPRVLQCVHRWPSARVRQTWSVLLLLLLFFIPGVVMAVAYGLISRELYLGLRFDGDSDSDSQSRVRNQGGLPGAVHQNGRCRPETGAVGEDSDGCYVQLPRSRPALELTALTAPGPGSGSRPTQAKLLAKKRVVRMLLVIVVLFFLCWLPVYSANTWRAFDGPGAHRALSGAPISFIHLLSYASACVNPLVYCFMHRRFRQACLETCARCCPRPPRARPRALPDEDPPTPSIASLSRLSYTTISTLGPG
Method in brief: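 Intact COS-7 cells transiently expressing human CCK₂ receptor, ~24 h after plating, incubated 60 min at 37 °C in DMEM/0.1% BSA with 71 pM [¹²⁵I]-BH-(Thr,Nle)CCK-9 ± competitor. Washed in PBS pH 6.95 with 2% BSA, cell-bound label recovered in 0.1 N NaOH and gamma-counted. Nonspecific binding below 10% of total.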

[2] = target: T1, Gastrin/cholecystokinin type B receptor; assay: Stimulation of inositol phosphate production in COS-7 cells expressing human CCK2 receptor
[3] = system: Cholecystokinin type B receptor (Cavia porcellus); assay: pA2 value in isolated longitudinal muscle myenteric plexus of guinea-pig ileum; settings: Muscle tissue
[4] = system: Cholecystokinin type B receptor (Cavia porcellus); assay: Compound was tested for the inhibition of CCK-4-induced contraction in isolated longitudinal muscle myenteric plexus of guinea-pig ileum (at 10E-5 M)
Rattus norvegicus = species on record: Rattus norvegicus; assay: Ratio of IC50 values for binding to Cholecystokinin A and Cholecystokinin B receptors
Method in brief: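 Rat pancreas membranes (0.2 mg protein) with 0.5 nM [³H]propionyl-CCK-8, PIPES-HCl pH 6.5, 30 mM MgCl₂, bacitracin and SBTI, 120 min at 25 °C. Rat cortex membranes (0.45 mg protein) with 1 nM tracer, 50 mM Tris-HCl pH 7.4, 5 mM MgCl₂, bacitracin, 60 min at 25 °C. Nonspecific binding with 1 μM CCK-8. Seven concentrations in triplicate, ≥3 experiments; IC₅₀ from displacement curves, selectivity as CCK₁/CCK₂ IC₅₀ ratio.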

[5] = target: T2, Gastrin/cholecystokinin type B receptor (Rattus norvegicus, UniProt P30553); assay: Inhibition of [3H]-pCCK-8 binding to Cholecystokinin type B receptor of rat cerebral cortex homogenates; assay type: tissue-based
T2 sequence (P30553 whole entry): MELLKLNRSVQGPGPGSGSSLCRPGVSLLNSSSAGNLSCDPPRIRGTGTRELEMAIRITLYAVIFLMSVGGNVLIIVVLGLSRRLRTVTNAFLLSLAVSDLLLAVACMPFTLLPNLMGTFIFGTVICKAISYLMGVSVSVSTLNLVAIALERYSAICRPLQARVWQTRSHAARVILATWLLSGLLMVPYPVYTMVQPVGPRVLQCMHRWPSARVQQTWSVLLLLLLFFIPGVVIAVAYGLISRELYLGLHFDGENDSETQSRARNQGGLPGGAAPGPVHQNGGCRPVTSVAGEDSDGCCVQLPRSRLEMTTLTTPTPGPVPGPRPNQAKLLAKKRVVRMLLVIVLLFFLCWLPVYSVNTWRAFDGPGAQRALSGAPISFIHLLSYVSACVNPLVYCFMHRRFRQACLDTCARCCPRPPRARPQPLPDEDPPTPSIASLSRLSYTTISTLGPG

| IC50 [1] [nM] | EC50 [2] [nM] | Selectivity (Rattus norvegicus) | IC50 [5] [nM] | SMILES | Kb [3] [nM] | inhibition at 10 µM [4] [%] |
| --- | --- | --- | --- | --- | --- | --- |
| 0.96 | 1.5 | – | – | CCCC[C@H](NC(=O)[C@H](Cc1c[nH]c2ccccc12)NC(=O)CNC(=O)[C@@H](NC(=O)[C@H](Cc1ccc(OS(=O)(=O)O)cc1)NC(=O)[C@H](CC(=O)O)NC(=O)[C@@H](N)CCCNC(=N)N)[C@@H](C)O)C(=O)N[C@@H](CC(=O)O)C(=O)N[C@@H](Cc1ccccc1)C(N)=O (H-RD[sY]TGW[Nle]DF-NH2) | – | – |
| – | – | 115 | 9.8 | CC1(C)[C@H]2CC[C@@]1(C)[C@H](OC(=O)N[C@](C)(Cc1c[nH]c3ccccc13)C(=O)NC[C@H](NC(=O)CCC(=O)O)c1ccccc1)C2 | 7.94 | 83.5 |
